Here are results for 1 molecule from ChEMBL document CHEMBL4251569, “Camptothecin-psammaplin A hybrids as topoisomerase I and HDAC dual-action inhibitors” (Eur J Med Chem, 2018).

The subject of experiment [1] is MM473. The experiment in a line: Cell cycle arrest in human MM473 cells assessed as accumulation at G2/M phase at 4 uM after 48 hrs by propidium iodide staining-based flow cytometric method (reference value: 4.3%). Type of experiment: functional. (In flow cytometry, cells or beads pass a laser one at a time.)
Experiment [2] in a line: cells. The class given is functional, cell-based. Particulars: Homo sapiens, 72 h.
Experiment [3] is described as follows: Cell cycle arrest in human MM487 cells assessed as accumulation at S phase at 0.3 uM after 48 hrs by propidium iodide staining-based flow cytometric method (reference value: 13.7%). Type of experiment: functional.
Experiment [4] deals with Protein deacetylase HDAC6 (Homo sapiens) (UniProt Q9UBN7). The experiment in a line: Inhibition of HDAC6 in human MM473 cells assessed as increase in hyperacetylation of cytoplasmic alpha-tubulin at 0.2 to 0.5 uM after 24 hrs by Western blot method. Type of experiment: cell-based. In short, it runs like this:
(§1)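 MM473 cells treated 24 h (0.2 and 0.5 µM), lysed in NP-40 or RIPA with protease/phosphatase inhibitors; 40 µg protein run on SDS-PAGE, transferred to nitrocellulose, blocked in 5% milk/TBST, probed overnight for acetyl-H4, H4, acetyl-tubulin and α-tubulin, HRP secondaries, ECL chemiluminescence; band density normalised to α-tubulin.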

Experiment [5] has as its system MM473. The experiment in a line: cells. Type of experiment: functional, cell-based. The conditions noted are these: Homo sapiens, MM473, 72 h.
The nature of experiment [6]: Cell cycle arrest in human MM487 cells assessed as accumulation at G2/M at 0.3 uM after 24 hrs by propidium iodide staining-based flow cytometric method (reference value: 16.9%). Type of experiment: functional.
The subject of a further experiment is HepG2. The experiment is described as follows: Antiproliferative activity against human HepG2 cells after 72 hrs by SRB assay. Type of experiment: functional, cell-based. The conditions noted are these: HepG2, 72 h. On the technique in general: Sulforhodamine B stains cellular protein and so reports cell mass.
The test system of another experiment is NCI-H460. The experiment is described as follows: cells. The class given is functional, cell-based. Particulars: Homo sapiens, NCI-H460, 72 h.
The next experiment deals with U2932. The experiment in a line: cells. The class given is functional, cell-based. The conditions noted are these: Homo sapiens, U2932, 72 h.
Experiment [7] has as its target Histone deacetylase (HDAC1 and HDAC2) (Homo sapiens) (UniProt Q13547+Q92769). The experiment in a line: Inhibition of HDAC1/2 in human MM473 cells assessed as increase in hyperacetylation of nuclear histone H4 at 0.2 to 0.5 uM after 24 hrs by Western blot method. Type of experiment: cell-based. In short, it runs like this: as §1
In general terms: Immunoblotting shows a protein as a band on a membrane.

The test system of experiment [8] is MM473. The experiment is described as follows: Cell cycle arrest in human MM473 cells assessed as accumulation at S phase at 4 uM after 72 hrs by propidium iodide staining-based flow cytometric method (reference value: 15.1%). Type of experiment: functional.
Experiment [9] relates to MM473. The experiment is described as follows: Cell cycle arrest in human MM473 cells assessed as accumulation at G2/M at 4 uM after 24 hrs by propidium iodide staining-based flow cytometric method (reference value: 15.7%). Type of experiment: functional.
Experiment [10] has as its system MM473. The experiment is described as follows: Induction of apoptosis in human MM473 cells at 4 uM after 24 hrs by propidium iodide staining-based flow cytometric method (reference value: 2.5%). The class given is functional.
A short description of experiment [11]: cells. Type of experiment: functional, cell-based. Particulars: Homo sapiens, A2780/DX, 72 h.
Experiment [12] is described as follows: Cell cycle arrest in human MM487 cells assessed as accumulation at G2/M phase at 0.3 uM after 48 hrs by propidium iodide staining-based flow cytometric method (reference value: 12.5%). The class given is functional.
The nature of experiment [13]: Induction of apoptosis in human MM487 cells at 0.3 uM after 24 hrs by propidium iodide staining-based flow cytometric method (reference value: 0.5%). Type of experiment: functional.
The next experiment concerns DG-75. The experiment in a line: cells. Type of experiment: functional, cell-based. The conditions noted are these: Homo sapiens, DG-75, 72 h.
The nature of experiment [14]: Cell cycle arrest in human MM487 cells assessed as accumulation at G0/G1 phase at 0.3 uM after 72 hrs by propidium iodide staining-based flow cytometric method (reference value: 80%). The class given is functional.
In a further experiment the test system is HeLa. The experiment is described as follows: cells. The class given is functional, cell-based. Particulars: Homo sapiens, 72 h.

The source made the active and inactive calls. No cut-off for these calls is given here.

Histone deacetylase (HDAC1 and HDAC2) (Homo sapiens), sequence (Q13547 whole entry, looked up): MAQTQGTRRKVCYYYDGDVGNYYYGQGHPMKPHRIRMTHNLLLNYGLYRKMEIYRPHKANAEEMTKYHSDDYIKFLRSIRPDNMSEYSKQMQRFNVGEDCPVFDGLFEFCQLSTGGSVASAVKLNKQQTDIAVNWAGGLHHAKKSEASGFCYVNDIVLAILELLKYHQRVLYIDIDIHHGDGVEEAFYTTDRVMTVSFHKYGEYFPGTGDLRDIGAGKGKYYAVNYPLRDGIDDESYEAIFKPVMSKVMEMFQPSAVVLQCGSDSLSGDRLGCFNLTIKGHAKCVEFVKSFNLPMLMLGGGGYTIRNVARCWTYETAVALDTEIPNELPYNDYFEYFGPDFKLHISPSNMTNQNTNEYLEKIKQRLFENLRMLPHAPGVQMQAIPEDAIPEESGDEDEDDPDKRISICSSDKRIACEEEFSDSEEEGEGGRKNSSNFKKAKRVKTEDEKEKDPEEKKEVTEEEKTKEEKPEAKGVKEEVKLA
Histone deacetylase (HDAC1 and HDAC2) (Homo sapiens), sequence (Q92769 whole entry, looked up): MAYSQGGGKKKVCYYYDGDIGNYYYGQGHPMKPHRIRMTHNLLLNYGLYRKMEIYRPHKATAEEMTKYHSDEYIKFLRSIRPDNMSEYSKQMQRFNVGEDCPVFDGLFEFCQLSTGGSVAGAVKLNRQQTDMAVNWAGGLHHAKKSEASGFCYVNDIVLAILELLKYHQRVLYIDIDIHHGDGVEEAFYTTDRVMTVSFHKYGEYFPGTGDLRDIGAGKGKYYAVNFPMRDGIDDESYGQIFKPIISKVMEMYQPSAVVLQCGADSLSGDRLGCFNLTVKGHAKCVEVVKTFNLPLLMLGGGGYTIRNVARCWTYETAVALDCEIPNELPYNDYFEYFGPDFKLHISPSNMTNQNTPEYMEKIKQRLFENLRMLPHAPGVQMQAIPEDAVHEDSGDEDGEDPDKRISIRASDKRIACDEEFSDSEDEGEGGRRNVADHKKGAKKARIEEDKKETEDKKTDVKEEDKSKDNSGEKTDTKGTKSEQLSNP
Protein deacetylase HDAC6 (Homo sapiens), sequence (Q9UBN7 whole entry): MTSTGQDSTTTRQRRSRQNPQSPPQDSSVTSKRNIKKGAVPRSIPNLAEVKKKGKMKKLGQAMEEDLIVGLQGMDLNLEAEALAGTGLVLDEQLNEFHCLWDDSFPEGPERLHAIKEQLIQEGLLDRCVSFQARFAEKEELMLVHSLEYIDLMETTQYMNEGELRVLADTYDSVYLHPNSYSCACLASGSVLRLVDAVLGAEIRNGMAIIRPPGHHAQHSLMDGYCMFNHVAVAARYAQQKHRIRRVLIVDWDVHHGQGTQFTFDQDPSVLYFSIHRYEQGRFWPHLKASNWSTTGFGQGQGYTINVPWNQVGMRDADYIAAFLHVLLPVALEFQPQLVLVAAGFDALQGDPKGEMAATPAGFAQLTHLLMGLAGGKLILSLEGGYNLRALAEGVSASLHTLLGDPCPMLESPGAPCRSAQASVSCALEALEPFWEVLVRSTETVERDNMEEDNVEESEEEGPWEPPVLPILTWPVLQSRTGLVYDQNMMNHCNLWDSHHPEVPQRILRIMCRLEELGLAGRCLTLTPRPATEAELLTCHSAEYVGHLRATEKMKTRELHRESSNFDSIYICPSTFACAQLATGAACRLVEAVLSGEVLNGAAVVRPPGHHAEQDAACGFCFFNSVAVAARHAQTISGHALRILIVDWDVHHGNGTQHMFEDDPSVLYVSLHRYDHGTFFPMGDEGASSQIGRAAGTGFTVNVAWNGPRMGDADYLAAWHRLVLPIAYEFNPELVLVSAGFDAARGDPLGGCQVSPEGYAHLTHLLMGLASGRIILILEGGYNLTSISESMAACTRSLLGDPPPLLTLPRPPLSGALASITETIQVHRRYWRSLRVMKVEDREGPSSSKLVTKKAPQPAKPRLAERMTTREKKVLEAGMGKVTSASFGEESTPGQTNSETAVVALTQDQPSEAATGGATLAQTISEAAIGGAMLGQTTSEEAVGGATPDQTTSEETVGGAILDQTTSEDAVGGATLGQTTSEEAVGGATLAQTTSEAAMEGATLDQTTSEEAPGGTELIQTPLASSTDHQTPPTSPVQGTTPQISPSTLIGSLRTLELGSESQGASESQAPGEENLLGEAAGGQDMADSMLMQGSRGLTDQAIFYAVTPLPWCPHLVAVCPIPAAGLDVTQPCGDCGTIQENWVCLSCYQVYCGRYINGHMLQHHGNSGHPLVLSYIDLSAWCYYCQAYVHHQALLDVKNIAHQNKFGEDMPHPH

Usually IC50 stands for the point on the concentration scale where inhibition reaches its midpoint. Regarding `CC[C@@]1(O)C(=O)OCc2c1cc1n(c2=O)Cc2c-1nc1ccccc1c2/C=N/OCCCCCC(=O)NCCSSCCNC(=O)/C(Cc1ccc(O)c(Br)c1)=N\O`, the Activity amounted to 12% with MM473 [1]; 67.8% in [3]; 1.8% in [6]; 79.3% in the experiment on MM473 [8]; 13.1% with MM473 [9]; 3.8% in the experiment with MM473 [10]. Also, the results for the Activity in [12], in experiment [13] and in [14] were 15.7%, 2.6% and 19.6%, respectively. In addition, the IC50 in the experiment “cells [2]” was 4000 nM; in the experiment with MM473 [5], 1900 nM; with HepG2, 760 nM; in the experiment with NCI-H460, 170 nM; in the experiment on U2932 it was 110 nM; in the experiment “cells [11]”, 830 nM. The IC50 in the experiment on DG-75 worked out at 8400 nM; with HeLa, 470 nM. Besides, in experiment [4], the inhibition entry was “inactive”. Also, the inhibition entry in experiment [7] was “Active”.
